Source: ChEMBL document CHEMBL1155794, “Novel N1-substituted 1,3-dihydro-2H-benzimidazol-2-ones as potent non-nucleoside reverse transcriptase inhibitors” (Bioorg Med Chem, 2008)

Tests used:
[1] = target: Human immunodeficiency virus type 1 reverse transcriptase (Human immunodeficiency virus 1, UniProt Q72547); experiment: Inhibition of HIV1 reverse transcriptase RNA-dependent DNA polymerase activity assessed as incorporation of radioactive dTTP into poly(rA)/oligo(DT)
[2] = test system: Human immunodeficiency virus 1; experiment: Antiviral activity against HIV1 3B in human MT4 cells assessed as virus-induced cytopathogenicity after 5 days; format: functional, organism-based; conditions: Human immunodeficiency virus 1, 3B, MT4, 120 h
In short: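 MT-4 cells infected and treated with serial dilutions, incubated at 37 °C for 5 days; viable cell count determined; EC50 = concentration reducing virus-induced cytopathicity by 50%.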

[3] = Cytotoxicity against human MT4 cells; format: cell-based
In short: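 MT-4 cell viability measured after exposure to compound dilutions; CC50 taken as concentration lowering viability by 50%.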

[4] = Selectivity index, ratio of CC50 for human MT4 cells to EC50 for HIV1 3B; format: toxicity, cell-based; conditions: read-out: Ratio CC50/EC50

Row | IC50 [1] [µM] | EC50 [2] [µM] | SMILES | CC50 [3] [µM] | selectivity ratio [4]
1 | 0.003 | > 33.9 | O=c1[nH]c2cc(F)c(Cl)cc2n1Cc1cc(F)cc(F)c1 | > 400 | –
2 | 0.28 | 0.425 | Cc1cc(C)cc(Cn2c(=O)[nH]c3ccc(C(F)(F)F)cc32)c1 | 37.4 | 88
3 | – | – | Cc1ccnc2c1NC(=O)c1cccnc1N2C1CC1 [NEVIRAPINE] | > 15 | –
4 | 0.158 | 0.45 | Cc1cc(C)cc(S(=O)(=O)n2c(=O)[nH]c3cc(F)c(Cl)cc32)c1 | 140 | 310
5 | – | – | O=C1Nc2ccc(Cl)cc2[C@@](C#CC2CC2)(C(F)(F)F)O1 [EFAVIRENZ] | > 6 | –
6 | 38.5 | 1.66 | CC(=O)n1c(=O)n(Cc2cc(F)cc(F)c2)c2cc(Cl)ccc21 | 40.4 | 24
7 | > 400 | > 73 | Cc1ccc2[nH]c(=O)n(Cc3cc(F)cc(F)c3)c2c1 | 73 | < 1
8 | – | – | Cc1cc(C)cc(S(=O)(=O)n2c(=O)[nH]c3ccc(Cl)cc32)c1 | – | 17800
9 | > 100 | 0.938 | Cc1cc(C)cc(Cn2c(=O)[nH]c3cc(F)c(Cl)cc32)c1 | > 410 | > 438
10 | 30 | 1.57 | O=c1[nH]c2ccc(Cl)cc2n1S(=O)(=O)c1c(F)cccc1F | 194 | 124
11 | – | – | O=c1[nH]c2ccc(Cl)cc2n1Cc1c(F)cccc1F | > 424 | > 1890
12 | 0.046 | 0.076 | Cc1cc(C)cc(Cn2c(=S)[nH]c3ccc(Cl)cc32)c1 | 0.305 | 4
13 | 0.16 | > 0.737 | Fc1cc(F)cc(Cn2c(=S)[nH]c3ccc(Cl)cc32)c1 | 1.2 | 2
14 | 0.2 | 0.065 | Cc1ccc2[nH]c(=O)n(S(=O)(=O)c3cc(F)cc(F)c3)c2c1 | 23.4 | 360
15 | 76.9 | 0.075 | Cc1cc(C)cc(Cn2c(=O)[nH]c3ccc(C)cc32)c1 | 0.856 | 11
16 | > 100 | 0.0117 | CC(=O)n1c(=O)n(Cc2cc(C)cc(C)c2)c2cc(Cl)ccc21 | 7.18 | 614
17 | – | 0.74 | Fc1cccc(F)c1Cn1c(=S)[nH]c2ccc(Cl)cc21 | 5.95 | 8
18 | 1.3 | 0.195 | Cc1ccc2[nH]c(=O)n(S(=O)(=O)c3c(F)cccc3F)c2c1 | 2.22 | 11
19 | > 100 | 18.6 | Cc1ccc2[nH]c(=O)n(Cc3c(F)cccc3F)c2c1 | 236 | 13
20 | 0.1 | 0.0063 | Cc1cc(C)cc(S(=O)(=O)n2c(=O)[nH]c3ccc(C)cc32)c1 | > 308 | > 48900
21 | 0.1 | 0.069 | O=c1[nH]c2ccc(Cl)cc2n1S(=O)(=O)c1cc(F)cc(F)c1 | 202 | 2930
22 | 0.1 | 0.289 | O=c1[nH]c2ccc(Cl)cc2n1Cc1cc(F)cc(F)c1 | > 424 | > 1470
23 | 0.14 | 29 | O=c1[nH]c2cc(F)c(Cl)cc2n1Cc1c(F)cccc1F | 267 | 9
24 | – | – | Cc1cc(C)cc(Cn2c(=O)[nH]c3ccc(Cl)cc32)c1 | – | 281
25 | > 100 | 0.534 | CC(=O)n1c(=O)n(Cc2c(F)cccc2F)c2cc(Cl)ccc21 | 102 | 190
26 | 0.017 | 5.5 | O=c1[nH]c2ccc(C(F)(F)F)cc2n1Cc1c(F)cccc1F | > 424 | > 77
